Key:
[1] = target: Serine/threonine-protein kinase LATS1 (Homo sapiens) (UniProt O95835); test: Binding affinity to wild-type human partial length LATS1 (Q678 to V1130 residues) expressed in bacterial expression system assessed as residual binding level at 1 uM by Kinomescan method relative to control
[2] = target: Serine/threonine-protein kinase Nek6 (Homo sapiens) (UniProt Q9HC98); test: Binding affinity to wild-type human full length NEK6 (M8 to T313 residues) expressed in bacterial expression system assessed as residual binding level at 1 uM by Kinomescan method relative to control
Procedure, shortened: (§1)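 Single-point kinome-wide KINOMEscan binding panel, test compound at 1 μM, run by the provider's standard protocol.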

[3] = target: Ephrin type-B receptor 3 (Homo sapiens) (UniProt P54753); test: Binding affinity to wild-type human partial length EPHB3 (Q599 to T928 residues) expressed in bacterial expression system assessed as residual binding level at 1 uM by Kinomescan method relative to control
[4] = target: cAMP-dependent protein kinase catalytic subunit alpha (Homo sapiens) (UniProt P17612); test: Binding affinity to wild-type human partial length PKAC-alpha (G10 to F351 residues) expressed in bacterial expression system assessed as residual binding level at 1 uM by Kinomescan method relative to control
[5] = target: Ephrin type-A receptor 3 (Homo sapiens) (UniProt P29320); test: Binding affinity to wild-type human partial length EPHA3 (D604 to K889 residues) expressed in bacterial expression system assessed as residual binding level at 1 uM by Kinomescan method relative to control
[6] = target: 5'-AMP-activated protein kinase catalytic subunit alpha-2 (Homo sapiens) (UniProt P54646); test: Binding affinity to wild-type human partial length AMPK alpha2 (M1 to E306 residues) expressed in bacterial expression system assessed as residual binding level at 1 uM by Kinomescan method relative to control
[7] = target: Proto-oncogene tyrosine-protein kinase Src (Homo sapiens) (UniProt P12931); test: Binding affinity to wild-type human partial length SRC (L240 to L536 residues) expressed in bacterial expression system assessed as residual binding level at 1 uM by Kinomescan method relative to control
[8] = target: Dual specificity tyrosine-phosphorylation-regulated kinase 1A (Homo sapiens) (UniProt Q13627); test: Binding affinity to wild-type human partial length DYRK1A (H129 to S509 residues) expressed in mammalian expression system assessed as residual binding level at 1 uM by Kinomescan method relative to control
[9] = Drug uptake in mouse lung at 10 mg/kg, po after 2 hrs; type: ADME, organism-based; details: read-out: Drug uptake
[10] = target: Serine/threonine-protein kinase ULK3 (Homo sapiens) (UniProt Q6PHR2); test: Binding affinity to wild-type human partial length ULK3 (M1 to Q290 residues) expressed in mammalian expression system assessed as residual binding level at 1 uM by Kinomescan method relative to control
[11] = target: Serine/threonine-protein kinase Nek10 (Homo sapiens) (UniProt Q6ZWH5); test: Binding affinity to wild-type human partial length NEK10 (L488 to R809 residues) expressed in mammalian expression system assessed as residual binding level at 1 uM by Kinomescan method relative to control
[12] = target: Serine/threonine-protein kinase Chk2 (Homo sapiens) (UniProt O96017); test: Binding affinity to wild-type human partial length CHEK2 (S253 to E574 residues) expressed in bacterial expression system assessed as residual binding level at 1 uM by Kinomescan method relative to control
[13] = target: Dual specificity mitogen-activated protein kinase kinase 1 (Homo sapiens) (UniProt Q02750); test: Binding affinity to wild-type human full length MEK1 (M1 to V393 residues) expressed in mammalian expression system assessed as residual binding level at 1 uM by Kinomescan method relative to control; procedure, shortened: as §1
[14] = target: 5'-AMP-activated protein kinase catalytic subunit alpha-1 (Homo sapiens) (UniProt Q13131); test: Binding affinity to wild-type human partial length AMPK alpha1 (M1 to E306 residues) expressed in bacterial expression system assessed as residual binding level at 1 uM by Kinomescan method relative to control
[15] = target: Serine/threonine-protein kinase PAK 6 (Homo sapiens) (UniProt Q9NQU5); test: Binding affinity to wild-type human partial length PAK6 (N298 to C681 residues) expressed in bacterial expression system assessed as residual binding level at 1 uM by Kinomescan method relative to control
[16] = system: Hepatocyte growth factor receptor (Homo sapiens), P08581 [Y1235D]; test: Binding affinity to human partial length MET Y1235D mutant (D1010 to S1367 residues) expressed in bacterial expression system assessed as residual binding level at 1 uM by Kinomescan method relative to control
Procedure, shortened: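 Kinome-wide selectivity panel run by the KINOMEscan method, with the test compound at a single concentration of 1 μM. Wild-type and mutant kinases were profiled in the same screen.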

[17] = target: Atypical kinase COQ8B, mitochondrial (Homo sapiens) (UniProt Q96D53); test: Binding affinity to wild-type human full length ADCK4 (M1 to S544 residues) expressed in bacterial expression system assessed as residual binding level at 1 uM by Kinomescan method relative to control
[18] = target: Serine/threonine-protein kinase 26 (Homo sapiens) (UniProt Q9P289); test: Binding affinity to wild-type human full length MST4 (M1 to P416 residues) expressed in mammalian expression system assessed as residual binding level at 1 uM by Kinomescan method relative to control; procedure, shortened: as §1
[19] = target: Mast/stem cell growth factor receptor Kit (Homo sapiens) (UniProt P10721); test: Binding affinity to wild-type human partial length KIT (I571 to D952 residues) expressed in bacterial expression system assessed as residual binding level at 1 uM by Kinomescan method relative to control
[20] = target: Serine/threonine-protein kinase LATS2 (Homo sapiens) (UniProt Q9NRM7); test: Binding affinity to wild-type human partial length LATS2 (Q641 to V1088 residues) expressed in mammalian expression system assessed as residual binding level at 1 uM by Kinomescan method relative to control
[21] = target: Mitogen-activated protein kinase 7 (Homo sapiens) (UniProt Q13164); test: Binding affinity to wild-type human partial length ERK5 (M1 to A409 residues) expressed in bacterial expression system assessed as residual binding level at 1 uM by Kinomescan method relative to control
[22] = target: Serine/threonine-protein kinase Nek11 (Homo sapiens) (UniProt Q8NG66); test: Binding affinity to wild-type human partial length NEK11 (M1 to E313 residues) expressed in mammalian expression system assessed as residual binding level at 1 uM by Kinomescan method relative to control
[23] = target: Receptor tyrosine-protein kinase erbB-2 (Homo sapiens, UniProt P04626); test: Binding affinity to wild-type human partial length ERBB2 (K646 to V1225 residues) expressed in mammalian expression system assessed as residual binding level at 1 uM by Kinomescan method relative to control
Activated CDC42 kinase 1 = Activated CDC42 kinase 1 (Homo sapiens, UniProt Q07912); test: Inhibition of recombinant GST-tagged human TNK2 catalytic/cytoplasmic domain (110 to 476 residues) expressed in baculovirus expression system by LanthaScreen assay

Chain of Ephrin type-A receptor 3 (Homo sapiens) (P29320 whole entry, the tested form may be a part): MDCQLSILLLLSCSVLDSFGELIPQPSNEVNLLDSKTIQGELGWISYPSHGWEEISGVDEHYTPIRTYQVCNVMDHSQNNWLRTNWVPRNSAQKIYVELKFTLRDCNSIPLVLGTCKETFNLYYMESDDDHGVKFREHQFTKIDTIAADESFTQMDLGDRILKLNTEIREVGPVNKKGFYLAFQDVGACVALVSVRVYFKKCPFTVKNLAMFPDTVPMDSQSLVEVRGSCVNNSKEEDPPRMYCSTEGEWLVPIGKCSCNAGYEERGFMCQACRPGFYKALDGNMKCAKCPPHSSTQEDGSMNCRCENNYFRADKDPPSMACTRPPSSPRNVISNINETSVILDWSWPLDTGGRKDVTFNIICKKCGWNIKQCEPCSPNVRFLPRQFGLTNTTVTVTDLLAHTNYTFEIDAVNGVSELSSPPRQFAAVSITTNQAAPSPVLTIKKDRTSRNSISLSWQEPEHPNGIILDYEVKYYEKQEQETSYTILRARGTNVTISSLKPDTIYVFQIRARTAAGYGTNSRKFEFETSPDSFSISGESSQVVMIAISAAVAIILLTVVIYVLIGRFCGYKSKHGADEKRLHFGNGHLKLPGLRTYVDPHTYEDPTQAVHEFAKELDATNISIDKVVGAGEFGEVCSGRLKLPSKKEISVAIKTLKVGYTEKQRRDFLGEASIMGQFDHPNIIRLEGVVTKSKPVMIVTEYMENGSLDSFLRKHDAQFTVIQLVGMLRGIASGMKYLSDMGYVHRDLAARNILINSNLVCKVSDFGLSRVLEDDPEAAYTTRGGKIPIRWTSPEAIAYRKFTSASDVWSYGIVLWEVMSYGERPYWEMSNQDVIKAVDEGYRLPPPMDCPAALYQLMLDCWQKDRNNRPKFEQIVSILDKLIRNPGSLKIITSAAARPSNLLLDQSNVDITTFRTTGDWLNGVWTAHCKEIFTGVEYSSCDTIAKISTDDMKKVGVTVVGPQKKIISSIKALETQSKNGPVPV
Chain of Mast/stem cell growth factor receptor Kit (Homo sapiens) (P10721 whole entry, the tested form may be a part): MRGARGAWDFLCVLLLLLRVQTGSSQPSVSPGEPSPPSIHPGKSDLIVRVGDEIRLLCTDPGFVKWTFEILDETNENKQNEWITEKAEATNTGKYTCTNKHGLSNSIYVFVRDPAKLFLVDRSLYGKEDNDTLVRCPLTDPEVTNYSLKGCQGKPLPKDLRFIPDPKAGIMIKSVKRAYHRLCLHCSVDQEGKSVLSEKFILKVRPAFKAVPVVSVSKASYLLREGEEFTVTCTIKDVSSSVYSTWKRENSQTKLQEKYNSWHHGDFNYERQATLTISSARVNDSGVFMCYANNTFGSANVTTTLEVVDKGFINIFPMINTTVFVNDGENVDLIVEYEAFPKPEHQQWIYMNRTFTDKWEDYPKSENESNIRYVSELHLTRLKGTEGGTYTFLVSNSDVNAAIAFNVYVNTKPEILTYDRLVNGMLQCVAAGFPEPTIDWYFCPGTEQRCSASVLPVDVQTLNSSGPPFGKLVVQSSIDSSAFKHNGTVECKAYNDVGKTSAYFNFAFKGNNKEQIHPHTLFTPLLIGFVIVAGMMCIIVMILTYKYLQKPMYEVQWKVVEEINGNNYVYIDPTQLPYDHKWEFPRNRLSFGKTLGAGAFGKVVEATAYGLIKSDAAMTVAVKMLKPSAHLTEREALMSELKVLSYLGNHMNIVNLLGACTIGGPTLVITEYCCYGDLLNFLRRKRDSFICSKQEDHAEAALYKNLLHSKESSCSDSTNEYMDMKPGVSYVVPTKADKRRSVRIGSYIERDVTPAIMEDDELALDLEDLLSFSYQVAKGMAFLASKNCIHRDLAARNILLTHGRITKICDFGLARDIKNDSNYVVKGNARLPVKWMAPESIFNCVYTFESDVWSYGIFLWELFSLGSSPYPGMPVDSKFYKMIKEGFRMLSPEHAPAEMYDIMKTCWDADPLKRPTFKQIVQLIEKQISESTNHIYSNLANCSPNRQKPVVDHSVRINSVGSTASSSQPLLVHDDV
Chain of Serine/threonine-protein kinase Chk2 (Homo sapiens) (O96017 whole entry, the tested form may be a part): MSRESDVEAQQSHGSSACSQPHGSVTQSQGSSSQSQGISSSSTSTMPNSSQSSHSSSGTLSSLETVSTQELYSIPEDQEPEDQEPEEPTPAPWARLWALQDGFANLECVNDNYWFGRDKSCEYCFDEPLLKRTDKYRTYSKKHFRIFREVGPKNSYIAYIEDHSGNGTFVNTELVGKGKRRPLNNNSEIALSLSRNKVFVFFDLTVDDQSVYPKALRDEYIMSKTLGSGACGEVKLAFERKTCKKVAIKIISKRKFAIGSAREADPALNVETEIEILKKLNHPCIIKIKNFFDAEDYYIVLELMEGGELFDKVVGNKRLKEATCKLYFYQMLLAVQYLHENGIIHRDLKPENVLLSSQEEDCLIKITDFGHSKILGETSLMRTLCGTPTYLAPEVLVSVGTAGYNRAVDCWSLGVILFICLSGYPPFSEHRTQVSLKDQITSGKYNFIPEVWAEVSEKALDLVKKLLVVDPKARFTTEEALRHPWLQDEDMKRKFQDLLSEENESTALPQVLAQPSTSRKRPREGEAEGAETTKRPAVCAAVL
Chain of Serine/threonine-protein kinase LATS2 (Homo sapiens) (Q9NRM7 whole entry, the tested form may be a part): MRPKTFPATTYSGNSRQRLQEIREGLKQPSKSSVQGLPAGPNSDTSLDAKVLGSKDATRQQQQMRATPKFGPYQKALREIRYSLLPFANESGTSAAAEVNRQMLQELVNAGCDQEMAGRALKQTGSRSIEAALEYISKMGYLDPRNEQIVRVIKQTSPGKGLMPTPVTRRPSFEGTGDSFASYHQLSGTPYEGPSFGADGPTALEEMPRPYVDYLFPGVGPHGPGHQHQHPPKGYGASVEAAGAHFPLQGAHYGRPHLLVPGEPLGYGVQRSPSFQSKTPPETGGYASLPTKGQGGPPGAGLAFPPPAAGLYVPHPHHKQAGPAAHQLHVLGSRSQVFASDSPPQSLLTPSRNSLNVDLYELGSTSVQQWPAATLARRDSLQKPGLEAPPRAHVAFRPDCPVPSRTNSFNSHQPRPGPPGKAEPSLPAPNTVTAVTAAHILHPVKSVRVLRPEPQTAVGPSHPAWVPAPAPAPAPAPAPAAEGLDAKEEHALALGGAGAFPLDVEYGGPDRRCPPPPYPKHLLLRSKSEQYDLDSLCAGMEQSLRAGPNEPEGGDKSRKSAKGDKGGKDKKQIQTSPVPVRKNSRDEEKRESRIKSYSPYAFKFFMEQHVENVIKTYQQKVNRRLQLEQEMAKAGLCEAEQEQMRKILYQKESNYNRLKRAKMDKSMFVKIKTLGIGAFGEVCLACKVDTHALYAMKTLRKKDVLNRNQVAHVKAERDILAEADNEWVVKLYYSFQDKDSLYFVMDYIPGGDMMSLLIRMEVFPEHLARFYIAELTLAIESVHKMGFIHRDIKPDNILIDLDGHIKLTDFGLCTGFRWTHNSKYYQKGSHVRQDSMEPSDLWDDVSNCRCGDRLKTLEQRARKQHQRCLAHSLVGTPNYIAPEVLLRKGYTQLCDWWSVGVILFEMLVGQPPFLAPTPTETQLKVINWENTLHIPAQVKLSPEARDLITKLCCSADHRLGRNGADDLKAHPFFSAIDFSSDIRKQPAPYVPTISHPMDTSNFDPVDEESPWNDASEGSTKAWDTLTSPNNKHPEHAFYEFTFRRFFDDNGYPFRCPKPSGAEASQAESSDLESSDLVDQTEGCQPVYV
Chain of Receptor tyrosine-protein kinase erbB-2 (P04626 whole entry, the tested form may be a part): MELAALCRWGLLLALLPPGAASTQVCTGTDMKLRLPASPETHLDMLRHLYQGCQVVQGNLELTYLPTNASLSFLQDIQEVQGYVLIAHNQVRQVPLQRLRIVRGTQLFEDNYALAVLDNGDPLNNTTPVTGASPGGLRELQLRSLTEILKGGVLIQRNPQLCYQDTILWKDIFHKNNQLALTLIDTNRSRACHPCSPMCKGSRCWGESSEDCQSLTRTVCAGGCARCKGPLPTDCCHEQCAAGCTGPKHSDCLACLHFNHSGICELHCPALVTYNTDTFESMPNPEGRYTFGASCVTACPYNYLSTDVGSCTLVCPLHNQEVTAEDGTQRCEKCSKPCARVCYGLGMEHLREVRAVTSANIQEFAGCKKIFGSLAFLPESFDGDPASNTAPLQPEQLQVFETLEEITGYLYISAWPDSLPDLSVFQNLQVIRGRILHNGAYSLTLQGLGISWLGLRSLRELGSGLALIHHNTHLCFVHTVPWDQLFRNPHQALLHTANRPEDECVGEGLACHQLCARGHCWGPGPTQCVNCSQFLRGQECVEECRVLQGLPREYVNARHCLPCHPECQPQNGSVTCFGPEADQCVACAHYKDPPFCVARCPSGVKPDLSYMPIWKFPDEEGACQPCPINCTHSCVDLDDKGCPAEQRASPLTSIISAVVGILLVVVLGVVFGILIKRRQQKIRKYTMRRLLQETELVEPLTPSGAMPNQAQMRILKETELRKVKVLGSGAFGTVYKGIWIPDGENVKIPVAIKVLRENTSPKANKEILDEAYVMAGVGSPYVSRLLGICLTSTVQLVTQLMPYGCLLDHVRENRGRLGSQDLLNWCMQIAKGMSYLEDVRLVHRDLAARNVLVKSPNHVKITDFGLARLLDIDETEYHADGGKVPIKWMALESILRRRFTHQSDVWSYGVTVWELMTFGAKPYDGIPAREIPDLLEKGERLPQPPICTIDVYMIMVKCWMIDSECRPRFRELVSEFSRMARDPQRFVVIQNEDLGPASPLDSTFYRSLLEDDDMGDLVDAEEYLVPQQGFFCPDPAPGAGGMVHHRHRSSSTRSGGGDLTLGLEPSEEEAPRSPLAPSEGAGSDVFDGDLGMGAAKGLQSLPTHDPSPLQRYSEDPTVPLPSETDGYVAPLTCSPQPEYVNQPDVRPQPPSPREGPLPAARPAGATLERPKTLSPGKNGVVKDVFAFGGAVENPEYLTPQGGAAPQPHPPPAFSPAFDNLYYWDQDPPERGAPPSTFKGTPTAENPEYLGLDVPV

C=CC(=O)Nc1cc(Nc2ncc(Cl)c(Nc3ccccc3S(=O)(=O)C(C)C)n2)c(OC)cc1N(C)CCN(C)C
Activity [1]: 82% | Activity [2]: 80% | Activity [3]: 63% | Activity [4]: 100% | Activity [5]: 77% | Activity [6]: 23% | Activity [7]: 34% | Activity [8]: 71% | concentration at 2 h [9]: 4.64 µM | Activity [10]: 7.7% | Activity [11]: 28% | Activity [12]: 0.35% | Activity [13]: 72% | Activity [14]: 16% | Activity [15]: 96% | Activity [16]: 62% | Activity [17]: 43% | Activity [18]: 29% | Activity [19]: 39% | Activity [20]: 74% | Activity [21]: 37% | Activity [22]: 100% | Activity [23]: 0% | IC50 (Activated CDC42 kinase 1): 13 nM

Source: ChEMBL document CHEMBL4382192, “Discovery of a potent dual ALK and EGFR T790M inhibitor” (Eur J Med Chem, 2017)
